Data taken from the EternaBench riboswitch data.

Tested on: MS2 coat protein
Assay: apparent Kd, MS2 coat protein; higher = weaker binding; RNA-MaP array; FMN 200 µM where present
How it was run: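 Stalled E. coli RNA polymerase transcribed each design on Illumina sequencing-chip clusters. The clusters were titrated with SNAP-549-labelled MS2 coat protein, starting at 0.7 or 1.5 nM and doubling up to 3 µM, first without ligand and then with constant ligand, in 100 mM Tris-HCl pH 7.5, 80 mM KCl, 4 mM MgCl2, BSA, DTT, yeast tRNA and Tween-20. Green signal was normalised to red-channel RNA signal and to the control-cluster median Fmax. The apparent Kd is the median of filtered binding-curve fits made for each cluster.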

[1] = designed as: OFF switch for flavin mononucleotide, no ligand
[2] = ligand present: flavin mononucleotide, designed as: OFF switch for flavin mononucleotide
[3] = designed as: ON switch for flavin mononucleotide, no ligand
[4] = ligand present: flavin mononucleotide, designed as: ON switch for flavin mononucleotide

UACAUGAGGAUCACCCAUGUUUUGUCGUGUAUGGUAUUUAUCUAGGAUAUCAAUUGAGUUAUUUAUGAGAAGGAGAAUAUUAAU
apparent Kd [1]: 41.7 nM | apparent Kd [2]: 44 nM

UACAUGAGGAUCACCCAUGUUUUGUCGUGUAUGGUAUUUAUCUAGGAUAUCAUUUUAGUUAGUUAUGAGAAGGAGAAUAUUAAU
apparent Kd [1]: 32.2 nM | apparent Kd [2]: 31.6 nM

UACAUGAGGAUCACCCAUGUUUUGUCGUGUAUGGUAUUUAUCUAGGAUAUCAUUUUAUUUAGUUAUGAGAAGGAGAAUAUUAAU
apparent Kd [1]: 28.9 nM | apparent Kd [2]: 34.4 nM

UACGCCUAGGAGAAGGGCCCACUAUAGGGUAAAUGCUGUUCUCACAUGAGGAUCACCCAUGUGCGGCAGGAUAUCCACGCGUAC
apparent Kd [1]: 8.25 nM | apparent Kd [2]: 39 nM

UACUGACAUGAGGAUCACCCAUGUGAGGAUAUUCUCCUGCUAAAUUAAUGGUGGGUGUGAAGAAGGCACAAGGA
apparent Kd [1]: 37.3 nM | apparent Kd [2]: 120 nM

UACUGGAUUGUAGACGCGUUGCGACGAGAAGGUACACAUGAGGAUCACCCAUGUCGAGUGGGAGGUAAGGAUAUUGGAUGGCGU
apparent Kd [3]: 293 nM | apparent Kd [4]: 211 nM

UAGAAGUCAGGAUAUCCAUGGCGGCACUUGCGUGGUGGCGUGGAGAAGGGACAUGAGGAUCACCCAUGUAAAGC
apparent Kd [1]: 48.7 nM | apparent Kd [2]: 37 nM

UAGAAGUCAGGAUAUCCAUGGCGGCACUUGCGUGGUGGCGUGGAGAAGGGACAUGAGGAUCACCCAUGUAAAGU
apparent Kd [1]: 53.3 nM | apparent Kd [2]: 48.5 nM

UAGAAGUCAGGAUAUCCUGCUCGUCACUUGCGUGAUGAGUAGGAGAAGGGACAUGAGGAUCACCCAUGUAAAGG
apparent Kd [1]: 188 nM | apparent Kd [2]: 258 nM

UAGAAUCGAGGAUAUACAUGAGGAUCACCCAUGUGUUGCCGCGUGAUGUGUUUGUCAGGUAGAAGGCGAUUAUA
apparent Kd [1]: 64.4 nM | apparent Kd [2]: 266 nM

UAGCCUGUAGGAGUGGAAGCCGGUAGAAGGCAGCAUUGAUGGACCGACAUGAGGAUCACCCAUGUUGAGGAUAUACCGGGCACU
apparent Kd [1]: 39.3 nM | apparent Kd [2]: 247 nM

UAGGGCUUGGGCAGAAGGGUUACAUGAGGAUCACCCAUGUACAGAAGGAGAGCCUUGGGAAAGCUCUAGGAUAUGUCUAUGGGU
apparent Kd [1]: 9.93 nM | apparent Kd [2]: 6.66 nM

UAGUAGAUCCGAGGAUAUACAAUCCGGAAACGGUACAUGAGGAUCACCCAUGUAGAAGGCGGAUCUACAGGUACUAAAGUACCC
apparent Kd [1]: 5.89 nM | apparent Kd [2]: 8.32 nM

UAGUCGGAGACAGGAUAUGUGACUGCAUAGUGCACAGAAGGGUCUACAUGAGGAUCACCCAUGUCACCGACCACCAAACAACAA
apparent Kd [3]: 552 nM | apparent Kd [4]: 33.3 nM

UAGUGAUUGCAAGGAUAUGCUAGUUUUUAUUUGUGUUUGAUAUCUAACAUGAGGAUCACCCAUGUGCAGAAGGUGCUUGAUUUG
apparent Kd [3]: 87.8 nM | apparent Kd [4]: 107 nM

UAGUGAUUGCAAGGAUAUGCUUAUGUUUAAUUUUUUUUAAUAUCUAACAUGAGGAUCACCCAUGUGCAGAAGGUGCUUGAUUUG
apparent Kd [3]: 66.1 nM | apparent Kd [4]: 58.7 nM

UAUAAUCGAGGAUAUACAUGAGGAUCACCCAUGUGUUGCCGCGUGAUGUGUUUGUCAGGUAGAAGGCGAUUAUA
apparent Kd [1]: 200 nM | apparent Kd [2]: 43.8 nM

UAUAGACAUGAGGAUCACCCAUGUAAGGAUAUCGGUACUAAUGGUAUAAUCUACUUAGCGAGAAGGUACAAUGU
apparent Kd [1]: 31 nM | apparent Kd [2]: 30.6 nM

UAUAGUGGCGUAGGAUAUCUGCGUACAUGAGGAUCACCCAUGUCUCCCAGCAGCUGAUCUGGGACAGAGAAGGGCGACCGCAUA
apparent Kd [3]: 157 nM | apparent Kd [4]: 63.6 nM

UAUAUACAUGAGGAUCACCCAUGUAAGGAUAUGCAUUAUUAUUAUUAUUAUUAUUAUAGCAGAAGGUACAAUAU
apparent Kd [1]: 32.1 nM | apparent Kd [2]: 31.3 nM

UAUAUAUAGUAAGGAUAUAUAUUUUUUUUUUAAAUAGAAGGUACAGACAUGAGGAUCACCCAUGUUAUAAUAUGGACAUGUGGA
apparent Kd [1]: 99 nM | apparent Kd [2]: 136 nM

UAUAUAUAGUAAGGAUAUGUAAUUAUUCUAUAAACAGAAGGUACUGACAUGAGGAUCACCCAUGUUUUAGUGUGGGCAUGUAGA
apparent Kd [1]: 43.4 nM | apparent Kd [2]: 46 nM

UAUAUAUAGUAAGGAUAUGUAAUUAUUUUACAAACAGAAGGUACUGACAUGAGGAUCACCCAUGUUUUAGUGUGGGCAUGUAGA
apparent Kd [1]: 47.3 nM | apparent Kd [2]: 54.4 nM

UAUAUAUAGUAAGGAUAUGUAAUUGUUUUAUAAACAGAAGGUACUGACAUGAGGAUCACCCAUGUUUUAGUGUGGGCAUGUAGA
apparent Kd [1]: 57.4 nM | apparent Kd [2]: 78.8 nM

UAUAUAUAGUAAGGAUAUGUAUAUAGUUUAUAAACAGAAGGUACUGACAUGAGGAUCACCCAUGUUUUAGUGUGGGCAUGUAGA
apparent Kd [1]: 77.9 nM | apparent Kd [2]: 99.5 nM

UAUAUAUAGUAAGGAUAUGUAUAUAUGUUAUAAACAGAAGGUACUGACAUGAGGAUCACCCAUGUUUUAGUGUGGGCAUGUAGA
apparent Kd [1]: 66.2 nM | apparent Kd [2]: 96 nM

UAUAUAUAGUAAGGAUAUGUAUUAAUUUUGUAAACAGAAGGUACUGACAUGAGGAUCACCCAUGUUUUAGUGUGGGCAUGUAGA
apparent Kd [1]: 130 nM | apparent Kd [2]: 208 nM

UAUAUAUAGUAAGGAUAUGUAUUUAGUUUAUAAACAGAAGGUACUGACAUGAGGAUCACCCAUGUUUUAGUGUGGGCAUGUAGA
apparent Kd [1]: 87.7 nM | apparent Kd [2]: 127 nM

UAUAUUAUUAUAGGAUAUGGAUAUGAUGCAUAUCCAGAAGGGUGAUUAUAAUAUUUUCUGUACAUGAGGAUCACCCAUGUUUAU
apparent Kd [3]: 141 nM | apparent Kd [4]: 41.6 nM

UAUCUGUGAGGAUAUCCGGGCCCGGGCGAAAGCCCGGGCCCGGAGAAGGCACAUGAGGAUCACCCAUGUGACCU
apparent Kd [1]: 14.8 nM | apparent Kd [2]: 19.1 nM

UAUGCGAGAGGAUAUACAUGAGGAUCACCCAUGUGUCCGACACAAUUCAGUUGCAUAUGUAGAAGGCUUGCGAC
apparent Kd [1]: 14.4 nM | apparent Kd [2]: 19.6 nM

UAUGGUUAAGUCAGGAUAUGCUCAUAGAGGUCUGUGCAGAAGGGACAUGAGGAUCACCCAUGUAUGGUCGUGUU
apparent Kd [1]: 254 nM | apparent Kd [2]: 237 nM

UAUUCUAGAUAGGAUAUACUUUUUUUUUUUUUCGUAGAAGGAUCUACAUGAGGAUCACCCAUGUUUUCAGCAGU
apparent Kd [1]: 44.5 nM | apparent Kd [2]: 38.4 nM

UAUUUAUUAGAGAAGGUACAUACAAUUAACAACAUACAUGAGGAUCACCCAUGUUGGUGAAUAAGUAAGGAUAUUUAAUACUUU
apparent Kd [1]: 31.3 nM | apparent Kd [2]: 17.6 nM

UAUUUGCAAGGAUAUGAUUUAAGUAACAUGAGGAUCACCCAUGUUUUUCCGUUGUUAUGUUCAGAAGGUGCGUGAU
apparent Kd [1]: 58.6 nM | apparent Kd [2]: 74.9 nM

UAUUUUAACUAAGGAUAUCUGUAUUUUGUUGAAACAUGAGGAUCACCCAUGUUCAUGAAAUUAUAGGAGAAGGUAGAUGAAUAA
apparent Kd [3]: 6.65 nM | apparent Kd [4]: 4.95 nM

UCAAGUAUGUAGGAUAUCGAUGUCCUUGGACAUCGAGAAGGACGUACAUGAGGAUCACCCAUGUAACUUGCAUG
apparent Kd [1]: 219 nM | apparent Kd [2]: 278 nM

UCACGGGACUGAGGAUAUACAUUUAUUAUUUUUGUAGAAGGCAGAAUGUUAGUUUUUUCACUAUACAUGAGGAUCACCCAUGUU
apparent Kd [1]: 27.1 nM | apparent Kd [2]: 19.9 nM

UCACGGGAUUGAGGAUAUAUAUUAAUUUUUACAAUAGAAGGCAAAUUGUUAGUUUUUUCACUAUACAUGAGGAUCACCCAUGUU
apparent Kd [1]: 27.4 nM | apparent Kd [2]: 25.1 nM

UCACGGGAUUGAGGAUAUAUAUUUAUUAUUUUAAUAGAAGGCAAAGAGUUAGUUUUUUCACUAUACAUGAGGAUCACCCAUGUU
apparent Kd [1]: 33.4 nM | apparent Kd [2]: 30.5 nM

UCACGGUAUGUAGGAUAUGCAUAGCAUUGCUAUGCAGAAGGACAUGAGGAUCACCCAUGUAUGUAUUCCAUACUAAUCCCGUGA
apparent Kd [1]: 5.65 nM | apparent Kd [2]: 5.56 nM

UCAGGCUUCGAGAAGGACAUGAGGAUCACCCAUGUGCGUGUAAAACAGCCAAAAGGCUGCAUCAUGUAGGAUAUCGGAGUCUGC
apparent Kd [1]: 279 nM | apparent Kd [2]: 192 nM

UCAGGUGGAGGAUAUACAGCUCGAUCCUGUAAUAAAACGGCACAUGAGGAUCACCCAUGUAGAAGGCCACAAUA
apparent Kd [1]: 25.7 nM | apparent Kd [2]: 126 nM

UCAUACAUUCGAGGAUAUCGGUGAGAAAUCUUUCGAGAAGGCGAUUCAUGAUUUAUUAUCCUGGACAUGAGGAUCACCCAUGUA
apparent Kd [3]: 85.3 nM | apparent Kd [4]: 65.5 nM

UCAUACAUUCGAGGAUAUCGGUGAUAACUCUAACGAGAAGGCGAUUUAAAACAUAAUGCUGUAGACAUGAGGAUCACCCAUGUA
apparent Kd [3]: 416 nM | apparent Kd [4]: 146 nM

UCAUCAGCGGGCGGGUCGGUUGGACAUGAGGAUCACCCAUGUAGAAGGACCGGUGGACUCCGCCGGUAGGAUAUACAUUUGGUG
apparent Kd [1]: 32.1 nM | apparent Kd [2]: 18.9 nM

UCAUGAAGGAUAGGAUAUGGACAUGAGGAUCACCCAUGUACAUGGGAAUGAAUACUGAAUUUGUACUAGAAGGGUUACAUAAAU
apparent Kd [1]: 56.4 nM | apparent Kd [2]: 37 nM

UCAUGCAUAGCGAUAUGAUCGAGAGAUCAUGUCGCUAAAUUUAGAAGGACAUGAGGAUCACCCAUGUAGGAUAUGGGAGCAUGA
apparent Kd [3]: 43 nM | apparent Kd [4]: 11 nM

UCAUGUUAGCAGGAUAUGCUAUUUAUUUUUUAUGCAGAAGGGCUUACAUGAGGAUCACCCAUGUAUUAAGUUUU
apparent Kd [1]: 154 nM | apparent Kd [2]: 19.1 nM

UCCAAAUCGUAGAAGGGUGACAUGAGGAUCACCCAUGUGCAGCAGCCGUGAAUGGCCAUGCUGCCACAGGAUAUACGAUGGAGU
apparent Kd [3]: 49 nM | apparent Kd [4]: 43 nM

UCCAACCCUGUGAGGAUAUCGUCCAUUUUUUGUUACGAGAAGGCACAUGAGGAUCACCCAUGUUUUUUAUUUUU
apparent Kd [1]: 21.9 nM | apparent Kd [2]: 134 nM

UCCACUGCUGAGAAGGGAUCCGUGUGGUUCGAAUCAGGAUAUCGAUACAGUGCAGCAUGAGGACAUGAGGAUCACCCAUGUAUU
apparent Kd [3]: 16 nM | apparent Kd [4]: 13 nM

UCCCUAAGGCGGACCGACCAUACAUGAGGAUCACCCAUGUCGAGAAGGUGCUCACGGGUGGGUGGCAAGGAUAUCGGGUCGGAA
apparent Kd [3]: 69.8 nM | apparent Kd [4]: 36.5 nM

UCCGGACAUGAGGAUCACCCAUGUCAGGAUAUACCCGAGGCAGCGAACUCGCUAGCCAGUAGAAGGGACAUGGU
apparent Kd [1]: 19.8 nM | apparent Kd [2]: 20.8 nM

UCCGUGGCAUCUCGCGCAUGUCUACAUGAGGAUCACCCAUGUCAGGAUAUACGGAUUGUCGUUCUGUAGAAGGGACAAGGGCUG
apparent Kd [1]: 131 nM | apparent Kd [2]: 108 nM
